In ChEMBL document CHEMBL3576820, “Discovery of benzimidazole oxazolidinediones as novel and selective nonsteroidal mineralocorticoid receptor antagonists” (ACS Med Chem Lett, 2015):
The source made the active and inactive calls. The calls are words filed in the database; no cut-off is given here.

Experiments:
[1] = biological target: T1, Progesterone receptor (Homo sapiens, UniProt P06401); experiment: Antagonist activity at human progesterone receptor beta expressed in human U2OS cells assessed as inhibition of D(-)-norgestrel-induced protein interaction with steroid receptor co-activator peptide after overnight incubation by beta-galactosidase reporter gene assay; format: cell-based
T1 sequence (P06401 whole entry): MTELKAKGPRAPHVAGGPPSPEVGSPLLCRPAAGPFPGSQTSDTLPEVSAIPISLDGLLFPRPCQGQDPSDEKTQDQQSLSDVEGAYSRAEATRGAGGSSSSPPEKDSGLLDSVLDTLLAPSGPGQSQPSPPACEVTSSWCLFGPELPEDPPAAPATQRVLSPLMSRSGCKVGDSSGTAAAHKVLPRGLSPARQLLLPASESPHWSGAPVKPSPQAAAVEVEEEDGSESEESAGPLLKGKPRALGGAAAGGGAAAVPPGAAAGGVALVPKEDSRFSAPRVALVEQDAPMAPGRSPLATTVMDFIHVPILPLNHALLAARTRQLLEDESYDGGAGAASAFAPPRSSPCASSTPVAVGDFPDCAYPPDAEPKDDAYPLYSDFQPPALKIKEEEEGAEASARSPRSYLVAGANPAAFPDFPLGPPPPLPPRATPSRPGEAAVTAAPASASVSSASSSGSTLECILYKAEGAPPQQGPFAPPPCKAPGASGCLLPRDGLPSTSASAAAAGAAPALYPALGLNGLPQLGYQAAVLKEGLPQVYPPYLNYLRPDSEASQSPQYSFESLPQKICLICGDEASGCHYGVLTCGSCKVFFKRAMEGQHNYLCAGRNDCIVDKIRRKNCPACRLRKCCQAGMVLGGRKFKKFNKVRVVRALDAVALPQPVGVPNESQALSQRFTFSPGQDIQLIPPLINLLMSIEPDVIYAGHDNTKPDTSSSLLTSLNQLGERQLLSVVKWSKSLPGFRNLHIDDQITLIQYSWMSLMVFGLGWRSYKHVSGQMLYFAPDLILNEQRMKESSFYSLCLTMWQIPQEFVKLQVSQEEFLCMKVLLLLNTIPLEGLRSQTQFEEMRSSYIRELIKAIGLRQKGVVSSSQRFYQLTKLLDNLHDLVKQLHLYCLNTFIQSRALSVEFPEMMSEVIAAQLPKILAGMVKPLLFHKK

[2] = biological target: Estrogen receptor beta (Homo sapiens, UniProt Q92731); experiment: Antagonist activity at human estrogen receptor beta assessed as inhibition of agonist-induced protein interaction with steroid receptor co-activator peptide by cell-based reporter gene assay
[3] = Metabolic stability in human liver microsomes assessed as compound remaining at 1 uM after 0.5 hrs; format: ADME; conditions: read-out: Stability
[4] = Metabolic stability in rat liver microsomes assessed as compound remaining at 1 uM after 0.5 hrs; format: ADME; conditions: read-out: Stability
[5] = biological target: T2, Estrogen receptor (Homo sapiens, UniProt P03372); experiment: Antagonist activity at human estrogen receptor alpha expressed in CHOK1 cells assessed as inhibition of beta-estradiol-induced protein interaction with steroid receptor co-activator peptide after overnight incubation by beta-galactosidase reporter gene assay; format: cell-based, CHO-K1
T2 sequence (P03372 whole entry): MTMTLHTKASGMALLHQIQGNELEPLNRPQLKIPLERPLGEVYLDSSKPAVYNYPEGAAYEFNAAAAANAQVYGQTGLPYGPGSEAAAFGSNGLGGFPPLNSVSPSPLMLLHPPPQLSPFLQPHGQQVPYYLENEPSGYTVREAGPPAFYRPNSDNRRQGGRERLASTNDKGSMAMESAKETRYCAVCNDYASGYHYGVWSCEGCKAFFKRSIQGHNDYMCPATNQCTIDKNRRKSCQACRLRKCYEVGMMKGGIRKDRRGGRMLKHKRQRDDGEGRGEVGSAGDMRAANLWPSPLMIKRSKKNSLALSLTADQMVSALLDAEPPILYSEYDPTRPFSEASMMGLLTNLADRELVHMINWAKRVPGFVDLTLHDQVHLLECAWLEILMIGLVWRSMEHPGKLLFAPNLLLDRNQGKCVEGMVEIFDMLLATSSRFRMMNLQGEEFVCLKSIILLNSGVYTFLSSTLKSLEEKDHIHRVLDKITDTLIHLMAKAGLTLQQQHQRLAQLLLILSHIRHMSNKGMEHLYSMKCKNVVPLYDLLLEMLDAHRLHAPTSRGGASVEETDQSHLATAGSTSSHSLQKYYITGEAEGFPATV

[6] = biological target: T3, Estrogen receptor (Homo sapiens) (UniProt P03372); experiment: Agonist activity at human estrogen receptor alpha by cell-based assay
T3 sequence (whole entry): T2 sequence (P03372 whole entry)

[7] = Plasma clearance in Wistar han rat at 2 mg/kg, po and 1 mg/kg, iv; format: ADME, organism-based
How it was run: (§1)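 Wistar Han rats. IV dose 1 mg/kg in DMSO/PEG200/water (10:60:30), n=2. Oral dose 2 mg/kg in imwitor/tween (1:1) by gavage, n=3. Values are averages. Derived: F%, plasma clearance, Vdss, terminal half-life and oral AUC normalized to dose.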

[8] = Volume of distribution at steady state in Wistar han rat at 2 mg/kg, po and 1 mg/kg, iv; format: ADME, organism-based; conditions: in vivo, read-out: Vdss; how it was run: as §1
[9] = Terminal half life in Wistar han rat at 2 mg/kg, po and 1 mg/kg, iv; format: ADME, organism-based; conditions: in vivo, read-out: beta t1/2 (converted); how it was run: as §1
[10] = Fraction unbound in 10% human plasma; format: ADME, cell-free; conditions: 10% plasma
How it was run: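 Free fraction measured in the presence of 10% plasma (human or rat), taken as correlating with the free fraction in whole plasma.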

Estrogen receptor beta, sequence (Q92731 whole entry): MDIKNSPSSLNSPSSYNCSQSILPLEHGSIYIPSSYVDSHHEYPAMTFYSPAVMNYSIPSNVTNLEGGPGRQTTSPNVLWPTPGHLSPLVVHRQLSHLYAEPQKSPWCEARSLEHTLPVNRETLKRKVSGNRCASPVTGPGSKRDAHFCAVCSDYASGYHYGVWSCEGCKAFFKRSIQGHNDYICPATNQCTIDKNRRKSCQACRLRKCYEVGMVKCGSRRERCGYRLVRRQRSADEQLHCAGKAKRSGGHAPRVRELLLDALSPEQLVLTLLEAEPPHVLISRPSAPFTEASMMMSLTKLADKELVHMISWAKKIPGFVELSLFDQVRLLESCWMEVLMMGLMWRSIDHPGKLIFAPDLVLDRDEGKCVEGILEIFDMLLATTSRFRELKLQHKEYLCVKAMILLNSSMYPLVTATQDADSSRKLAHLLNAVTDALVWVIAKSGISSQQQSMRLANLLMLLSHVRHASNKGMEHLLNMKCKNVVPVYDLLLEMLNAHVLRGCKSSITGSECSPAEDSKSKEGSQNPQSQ

IC50 [1] [µM]	IC50 [2] [µM]	remaining at 0.5 h, 1 µM [3] [%]	remaining at 0.5 h, 1 µM [4] [%]	IC50 [5] [µM]	Activity [6]	clearance [7] [mL/min/kg]	Vd [8] [L/kg]	half-life [9] [h]	fraction unbound [10]	SMILES
4.9	12	93	80	17	inactive	32	1.8	1.6	0.034	C[C@H](c1ccc(F)cc1)N1C(=O)O[C@](Cc2ccccc2)(c2nc3cc(NS(C)(=O)=O)ccc3[nH]2)C1=O
3.2	2.7	89	41	3	inactive	33	3.4	1.7	0.002	C[C@H](c1ccc(F)cc1)N1C(=O)O[C@](Cc2ccccc2)(c2nc3cc(C(F)(F)F)ccc3[nH]2)C1=O
8.2	7.3	46	44	> 20	inactive	55	3.2	1.2	0.058	C[C@H](c1ccc(F)cc1)N1C(=O)O[C@](Cc2ccccc2)(c2nc3c(NS(C)(=O)=O)cccc3[nH]2)C1=O
2.4	2.4	55	14	3.3	inactive	47	4.6	1.5	0.002	C[C@H](c1ccc(F)cc1)N1C(=O)O[C@](Cc2ccccc2)(c2nc3cc(Cl)ccc3[nH]2)C1=O
1.9	5.3	81	92	6.1	inactive	67	2.3	0.69	0.093	C[C@H](c1ccc(F)cc1)N1C(=O)O[C@](Cc2ccccc2)(c2nc3cc(N4CCOCC4)ccc3[nH]2)C1=O
2.8	3	27	54	4.9	inactive	20	1.9	1.2		Cc1nocc1-c1ccc2[nH]c([C@@]3(Cc4ccccc4)OC(=O)N([C@H](C)c4ccc(F)cc4)C3=O)nc2c1
2.9	2.6	86	62	6.3	inactive	19	1.6	1.8	0.04	C[C@H](c1ccc(F)cc1)N1C(=O)O[C@](Cc2ccccc2)(c2nc3cc(-c4cc[nH]n4)ccc3[nH]2)C1=O
2.9	2.7	94	45	7.9	inactive	80	5	0.94	0.002	C[C@H](c1ccc(F)cc1)N1C(=O)O[C@](Cc2ccccc2)(c2nc3cc(-c4cccnc4)ccc3[nH]2)C1=O
